Activity calls are given as the source filed them. No cut-off for these calls is given here.
Columns and labels:
[1] = test system: Aspergillus fumigatus; assay: Induction of change in outer mitochondrial membrane protein porin protein level in iTRAQ-116 labelled secreted fraction of drug-susceptible Aspergillus fumigatus KU80 delta-akuB at 0.12 ug/ml after 48 hrs in YPD medium by MS (MS/MS) analysis relative to control; assay type: functional
Outline: (§1)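 Conidia (1 × 10⁵/ml) grown in YPD, 37°C, 225 rpm, ± 0.12 μg/ml caspofungin; filtrate taken as secreted fraction, French-press lysate 5,000 × g pellet as cell wall/plasma membrane. Trypsin digests 8-plex iTRAQ-labelled (drug-free channels as references), pooled, 2D-chromatography, MS/MS. Median-normalized; protein ratio = median of unique-peptide ratios, log2 normalized.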

[2] = test system: Aspergillus fumigatus; assay: Induction of change in 60S ribosomal protein L27e protein level in iTRAQ-118 labelled cell wall fraction of drug-susceptible Aspergillus fumigatus KU80 delta-akuB at 0.12 ug/ml after 24 hrs in YPD medium by MS (MS/MS) analysis relative to control; assay type: functional
Outline: (§2)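 Conidia at 1 × 10⁵/ml grown shaking at 37°C in YPD with or without 0.12 μg/ml caspofungin; mycelia filtered at 24 or 48 h. Secreted fraction taken from the filtrate; cell wall/plasma membrane pellet recovered after French-press lysis and a 5,000 × g spin. Proteins trypsin-digested and iTRAQ-labelled, drug vs no-drug channels at each time, then 2D LC-MS/MS. Protein ratio is the median of ratios from uniquely assigned peptides after median normalization.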

[3] = test system: Aspergillus fumigatus; assay: Induction of change in thioredoxin TrxA protein level in iTRAQ-118 labelled cell wall fraction of drug-susceptible Aspergillus fumigatus KU80 delta-akuB at 0.12 ug/ml after 24 hrs in YPD medium by MS (MS/MS) analysis relative to control; assay type: functional; outline: as §1
[4] = test system: Aspergillus fumigatus; assay: Induction of change in cytosolic small ribosomal subunit protein S12 protein level in iTRAQ114 labelled secreted fraction of drug-susceptible Aspergillus fumigatus KU80 delta-akuB at 0.12 ug/ml after 24 hrs in YPD medium by MS (MS/MS) analysis relative to control; assay type: functional; outline: as §2
[5] = test system: Aspergillus fumigatus; assay: Induction of change in NAP family protein level in iTRAQ-118 labelled cell wall fraction of drug-susceptible Aspergillus fumigatus KU80 delta-akuB at 0.12 ug/ml after 24 hrs in YPD medium by MS (MS/MS) analysis relative to control; assay type: functional; outline: as §2
[6] = test system: Aspergillus fumigatus; assay: Induction of change in extracellular conserved serine-rich protein level in iTRAQ-116 labelled secreted fraction of drug-resistant Aspergillus fumigatus EMFR-S678P at 0.12 ug/ml after 48 hrs in YPD medium by MS (MS/MS) analysis relative to control; assay type: functional
Outline: (§3)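 Conidia at 1 × 10⁵/ml were grown at 37°C, shaking at 225 rpm, in YPD with or without 0.12 μg/ml caspofungin for 24 or 48 h. The culture filtrate was kept as the secreted fraction. Mycelia were lysed by French press in HEPES/glycerol/EDTA/PMSF/DTT buffer, and the 5,000 × g pellet was washed to give CW/PM. Proteins were reduced, alkylated and trypsin-digested at 37°C overnight, then iTRAQ-labelled and run by 2D LC-MS/MS. Ratios are the median of unique-peptide ratios, median-normalized, versus the no-drug control.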

[7] = test system: Aspergillus fumigatus; assay: Induction of change in Mn superoxide dismutase MnSOD protein level in iTRAQ114 labelled cell wall fraction of drug-susceptible Aspergillus fumigatus KU80 delta-akuB at 0.12 ug/ml after 24 hrs in YPD medium by MS (MS/MS) analysis relative to control; assay type: functional; outline: as §2
[8] = test system: Aspergillus fumigatus; assay: Induction of change in antigenic mitochondrial protein HSP60, putative protein level in iTRAQ-116 labelled secreted fraction of drug-resistant Aspergillus fumigatus EMFR-S678P at 0.12 ug/ml after 48 hrs in YPD medium by MS (MS/MS) analysis relative to control; assay type: functional; outline: as §3
[9] = test system: Aspergillus fumigatus; assay: Induction of change in cytochrome b5, putative protein level in iTRAQ114 labelled secreted fraction of drug-resistant Aspergillus fumigatus EMFR-S678P at 0.12 ug/ml after 24 hrs in YPD medium by MS (MS/MS) analysis relative to control; assay type: functional; outline: as §3
[10] = test system: Aspergillus fumigatus; assay: Induction of change in mitochondrial hypoxia responsive domain protein level in iTRAQ121 labelled cell wall fraction of drug-susceptible Aspergillus fumigatus KU80 delta-akuB at 0.12 ug/ml after 48 hrs in YPD medium by MS (MS/MS) analysis relative to control; assay type: functional; outline: as §1
[11] = test system: Aspergillus fumigatus; assay: Induction of change in cell wall glucanase (Utr2), putative protein level in iTRAQ-118 labelled cell wall fraction of drug-susceptible Aspergillus fumigatus KU80 delta-akuB at 0.12 ug/ml after 24 hrs in YPD medium by MS (MS/MS) analysis relative to control; assay type: functional; outline: as §2
[12] = test system: Aspergillus fumigatus; assay: Induction of change in 60S ribosomal protein L10 protein level in iTRAQ-118 labelled cell wall fraction of drug-resistant Aspergillus fumigatus EMFR-S678P at 0.12 ug/ml after 24 hrs in YPD medium by MS (MS/MS) analysis relative to control; assay type: functional, organism-based; outline: as §3
[13] = test system: Aspergillus fumigatus; assay: Induction of change in 60S ribosomal protein L12, putative gene expression in drug-susceptible Aspergillus fumigatus KU80 delta-akuB at 0.12 ug/ml after 24 hrs in YPD medium by microarray analysis relative to control; assay type: functional
Outline: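 Mycelia grown in YPD ± 0.12 μg/ml caspofungin (1 × 10⁵ conidia/ml, 37°C, shaking) and harvested at 24 or 48 h. Total RNA extracted, DNase-treated and quality-checked; 2 μg labelled per TIGR SOP M007 and hybridized to whole-genome arrays. Three independent experiments with dye flip (6 replicates); drug vs untreated fold change.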

[14] = test system: Aspergillus fumigatus; assay: Induction of change in GNAT family acetyltransferase, putative protein level in iTRAQ-118 labelled cell wall fraction of drug-resistant Aspergillus fumigatus EMFR-S678P at 0.12 ug/ml after 24 hrs in YPD medium by MS (MS/MS) analysis relative to control; assay type: functional, organism-based; outline: as §3
[15] = test system: Aspergillus fumigatus; assay: Induction of change in cytosolic small ribosomal subunit S15, putative protein level in iTRAQ114 labelled cell wall fraction of drug-susceptible Aspergillus fumigatus KU80 delta-akuB at 0.12 ug/ml after 24 hrs in YPD medium by MS (MS/MS) analysis relative to control; assay type: functional; outline: as §2
[16] = test system: Aspergillus fumigatus; assay: Induction of change in 40S ribosomal protein S3Ae protein level in iTRAQ114 labelled cell wall fraction of drug-susceptible Aspergillus fumigatus KU80 delta-akuB at 0.12 ug/ml after 24 hrs in YPD medium by MS (MS/MS) analysis relative to control; assay type: functional; outline: as §2
[17] = test system: Aspergillus fumigatus; assay: Induction of change in isocitrate dehydrogenase Idp1, putative protein level in iTRAQ-118 labelled cell wall fraction of drug-susceptible Aspergillus fumigatus KU80 delta-akuB at 0.12 ug/ml after 24 hrs in YPD medium by MS (MS/MS) analysis relative to control; assay type: functional; outline: as §1
[18] = test system: Aspergillus fumigatus; assay: Induction of change in aconitate hydratase, mitochondrial protein level in iTRAQ-116 labelled secreted fraction of drug-susceptible Aspergillus fumigatus KU80 delta-akuB at 0.12 ug/ml after 48 hrs in YPD medium by MS (MS/MS) analysis relative to control; assay type: functional; outline: as §2

CC[C@H](C)C[C@H](C)CCCCCCCCC(=O)N[C@H]1C[C@@H](O)[C@@H](NCCN)NC(=O)[C@@H]2[C@@H](O)CCN2C(=O)[C@H]([C@H](O)CCN)NC(=O)[C@H]([C@H](O)[C@@H](O)c2ccc(O)cc2)NC(=O)[C@@H]2C[C@@H](O)CN2C(=O)[C@H]([C@@H](C)O)NC1=O [CASPOFUNGIN]
fold change (FC) [1]: -1.2
fold change (FC) [2]: 2.6
fold change (FC) [3]: -3.2
fold change (FC) [4]: 1.5
fold change (FC) [5]: 2.8
fold change (FC) [6]: -1.07
fold change (FC) [7]: -1.2
fold change (FC) [8]: -1.15
fold change (FC) [9]: -1.32
fold change (FC) [10]: -2.1
fold change (FC) [11]: -3
Activity [12]: inactive
fold change (FC) [13]: 7.2
Activity [14]: inactive
fold change (FC) [15]: 1.9
fold change (FC) [16]: 2.3
fold change (FC) [17]: -2.1
fold change (FC) [18]: 1.2
